Where no end group is shown, it is not given here. [ ]: non-standard residue; d: D form. Nle = CCCC[C@H](N)C(=O)O; Nva = CCC[C@H](N)C(=O)O; Aib = CC(C)(N)C(=O)O
Legend:
[1] = tested on: Aβ1–42 toxicity in PC-12 cells; test: MTT cell viability assay, Aβ1–42 co-incubated with tetrapeptides; format: cell-based; conditions: calculated from OD570 of MTT assay in PC-12 cells
In short: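 PC-12 cells were grown in F-12K with 5% FBS and 10% horse serum and used at 70% confluence. For the assay, medium was switched to F-12K with 10% FBS, and cells were seeded at 17 000/well overnight. Monomerized Aβ1–42 was added with test peptide (DMSO stock diluted in PBS; 1:1, 1:5, 1:10) for 6 h. MTT was then added for 4 h, followed by DMSO solubilization and OD570. Inhibition % = 100×(OD peptide+Aβ − OD Aβ)/(OD control − OD Aβ).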

[2] = target: Aβ1–42 (Homo sapiens, UniProt P05067); test: Electron microscopy; conditions: HRTEM and STEM, Aβ1–42/test peptide 1:5, 37 °C, 72 h
In short: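 HFIP-treated Aβ1–42 (50 μM in 10 mM sodium phosphate buffer, pH 7.4) mixed in equal volumes with test or control tetrapeptide (250 μM, from DMSO stock) to give 1:5, then held 72 h at 37 °C. Peptides alone were imaged too. Samples were fixed on carbon-coated copper grids with 0.5% glutaraldehyde, washed in water, negatively stained with 2% uranyl acetate and imaged at 120 keV.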

[3] = Electron microscopy of tetrapeptides incubated alone; format: physicochemical; conditions: HRTEM and STEM, peptide alone in SPB pH 7.4, 37 °C, 72 h
In short: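 Test peptide stock (5 mM in DMSO) diluted to 250 μM in 10 mM SPB, pH 7.4, and incubated alone at 37 °C for 72 h. A droplet is fixed on carbon-coated copper grids with 0.5% glutaraldehyde, washed with ultrapure water and negatively stained with 2% uranyl acetate. Grids are imaged by HRTEM/STEM at 120 keV.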

Aβ1–42, sequence (P05067 672-713): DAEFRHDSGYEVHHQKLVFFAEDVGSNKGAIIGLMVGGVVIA

| Substance | inhibition (%) of Aβ1–42 (2 μM) ([1]; test peptide 2 μM) | inhibition (%) of Aβ1–42 (2 μM) ([1]; test peptide 10 μM) | inhibition (%) of Aβ1–42 (2 μM) ([1]; test peptide 20 μM) | morphology of Aβ1–42 aggregates upon co-incubation [2] | self-aggregation of peptide incubated alone [3] |
| --- | --- | --- | --- | --- | --- |
| Ile-Val-Ile-Ala [compound 7] | 0% | 3.0% | 2.0% | – | – |
| Leu-Val-Ile-Ala [compound 5] | 0% | 0% | 0% | – | – |
| Pro-Pro-Ile-Ala [compound 25] | 14.0% | 39.0% | 90.0% | – | – |
| Pro-Val-Ile-Ala [compound 9] | 0% | 0% | 0% | – | – |
| VVI[dA] [compound 39] | 0% | – | 4.0% | – | – |
| VVI[dF] [compound 43] | 0% | 0% | 4.0% | small truncated aggregates were found in bunches | large clusters of amorphous aggregates |
| VV[Aib]A [compound 34] | 1.0% | 0% | 11.0% | – | – |
| VV[Nle]A [compound 38] | 0% | 0% | 0% | – | – |
| VV[Nva]A [compound 37] | 0% | 0% | 1.0% | – | – |
| VV[dA]A [compound 27] | 0% | 0% | 11.0% | – | – |
| VV[dF]A [compound 35] | 4.0% | 10.0% | 9.0% | – | – |
| VV[dI]A [compound 26] | 0% | 0% | 0% | – | – |
| VV[dL]A [compound 28] | 0% | 2.0% | 10.0% | – | – |
| VV[dP]A [compound 32] | 27.0% | 26.0% | 21.0% | – | – |
| VV[dV]A [compound 30] | 0% | 0% | 0% | – | – |
| V[dA]IA [compound 13] | 0% | 0% | 0% | – | – |
| V[dF]IA [compound 21] | 0% | 5.0% | 0% | – | – |
| V[dI]IA [compound 16] | 20.0% | 20.0% | 27.0% | – | – |
| V[dL]IA [compound 14] | 5.0% | 0% | 1.0% | – | – |
| V[dP]IA [compound 18] | 7.0% | 20.0% | 64.0% | – | – |

| Substance | inhibition (%) of Aβ1–42 (2 μM) ([1]; test peptide 2 μM) | inhibition (%) of Aβ1–42 (2 μM) ([1]; test peptide 10 μM) | inhibition (%) of Aβ1–42 (2 μM) ([1]; test peptide 20 μM) | morphology of Aβ1–42 aggregates upon co-incubation [2] | self-aggregation of peptide incubated alone [3] |
| --- | --- | --- | --- | --- | --- |
| V[dV]IA [compound 12] | 0% | 0% | 0% | – | – |
| Val-Ile-Ile-Ala [compound 17] | 0% | 0% | 0% | – | – |
| Val-Leu-Ile-Ala [compound 15] | 0% | 0% | 13.0% | – | – |
| Val-Pro-Ile-Ala [compound 19] | 16.0% | 17.0% | 24.0% | – | – |
| Val-Val-Ile-Ala [compound 1, reference compound] | 8.0% | 30.0% | – | – | – |
| Val-Val-Ile-Ile [compound 42] | 24.0% | 27.0% | 29.0% | – | – |
| Val-Val-Ile-Leu [compound 41] | 0% | 0% | 0% | – | – |
| Val-Val-Ile-Phe [compound 44] | 0% | 0% | 0% | – | – |
| Val-Val-Ile-Val [compound 40] | 4.0% | 13.0% | 9.0% | – | – |
| Val-Val-Leu-Ala [compound 29] | 10.0% | 0% | 0% | – | – |
| Val-Val-Phe-Ala [compound 36] | 0% | 0% | 0% | – | – |
| Val-Val-Pro-Ala [compound 33] | 0% | 0% | 3.0% | – | – |
| Val-Val-Val-Ala [compound 31] | 0% | 0% | 3.0% | – | – |
| [Aib]VIA [compound 10] | 1.0% | 9.0% | 13.0% | – | – |
| [Aib][Aib]IA [compound 24] | 13.0% | 18.0% | 73.0% | – | – |
| [Nva]VIA [compound 11] | 0% | 0% | 0% | – | – |
| [dA]VIA [compound 3] | 0% | 0% | 0% | – | – |
| [dI]VIA [compound 6] | 0% | 0% | 0% | – | – |
| [dL]VIA [compound 4] | 0% | 0% | 2.0% | – | – |
| [dP]VIA [compound 8] | 5.0% | 9.0% | 4.0% | – | – |

Reference: publication PMC6645473 (ACS Omega, 2018)
